TRPC6 inhibitor = mouse TRPC6 channel inhibitors, primary screen, cell-based, HEK293, membrane potential dye. Short transient receptor potential channel 6 (Mus musculus), Q61143. ACh-evoked depolarization; hits give low values. B-score at 10 µM. hit rate 1.1% among 310,000. AID 2553, 2010;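 active = B-score under library mean minus 3 SD, initial fluorescence not abnormally high, positive integrated signal ratio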;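 note: B-score derived from integrated fluorescence ratio over the kinetic read; more negative B-score means stronger inhibition of depolarization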
Target sequence (Q61143 whole entry, looked up): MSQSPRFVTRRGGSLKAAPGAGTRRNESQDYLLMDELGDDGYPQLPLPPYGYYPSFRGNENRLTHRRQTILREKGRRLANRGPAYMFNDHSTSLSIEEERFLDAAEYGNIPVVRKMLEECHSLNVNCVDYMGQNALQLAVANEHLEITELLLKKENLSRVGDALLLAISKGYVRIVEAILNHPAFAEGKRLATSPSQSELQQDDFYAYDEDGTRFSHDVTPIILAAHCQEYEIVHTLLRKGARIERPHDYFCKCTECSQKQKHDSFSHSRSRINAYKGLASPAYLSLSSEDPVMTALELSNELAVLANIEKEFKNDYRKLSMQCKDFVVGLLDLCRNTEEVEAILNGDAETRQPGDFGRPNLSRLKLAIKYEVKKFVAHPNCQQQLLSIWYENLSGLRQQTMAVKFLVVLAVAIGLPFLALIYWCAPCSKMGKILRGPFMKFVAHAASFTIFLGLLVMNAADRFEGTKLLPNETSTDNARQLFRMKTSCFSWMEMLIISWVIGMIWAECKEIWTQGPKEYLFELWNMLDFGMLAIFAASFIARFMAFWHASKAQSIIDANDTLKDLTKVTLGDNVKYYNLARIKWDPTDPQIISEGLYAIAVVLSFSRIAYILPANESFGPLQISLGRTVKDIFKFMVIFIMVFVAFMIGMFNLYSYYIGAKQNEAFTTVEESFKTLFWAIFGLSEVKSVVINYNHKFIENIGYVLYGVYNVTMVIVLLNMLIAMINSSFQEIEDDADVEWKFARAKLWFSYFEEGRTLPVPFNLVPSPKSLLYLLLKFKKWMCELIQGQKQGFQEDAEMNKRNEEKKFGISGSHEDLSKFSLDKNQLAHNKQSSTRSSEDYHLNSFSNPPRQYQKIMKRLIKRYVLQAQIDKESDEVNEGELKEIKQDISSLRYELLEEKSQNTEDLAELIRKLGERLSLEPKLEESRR
TRPC4 potent = positive allosteric modulators of TRPC4, primary screen, cell-based, mouse TRPC4beta, HEK293 mu-opioid, Fluo-4 calcium; Short transient receptor potential channel 4 (Mus musculus), Q9QUQ5; DAMGO EC20, Fluo-4 Ca2+ flux; hits give high values; B-score at 10 µM; hit rate 0.42% among 310,000; AID 2227, 2009;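 active = B-score of calcium response area above 5 SD of library B-scores, with initial fluorescence ratio within 5 SD of library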
TRPC6 act = mouse TRPC6 channel activators, primary screen, cell-based, HEK293, membrane potential dye. hit rate 0.13% among 310,000. B-score at 10 µM. HEK293-TRPC6 membrane potential dye fluorescence; hits give high values;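 active = B-score of the integrated fluorescence ratio above library mean plus 3 SD, and starting fluorescence ratio within library mean plus 5 SD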;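 note: higher score means more depolarization so channel activation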
TRPC4 block = inhibitors of mouse TRPC4 channel, primary screen, Fluo4 calcium, HEK293 TRPC4beta/mu-opioid cells; AID 2247, 2010; hit rate 0.39% among 300,000; DAMGO-evoked Fluo4 calcium flux; hits give low values; B-score at 10 µM; Short transient receptor potential channel 4 (Mus musculus), Q9QUQ5;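 active = B-score over 3 SD under the library average, no early fluorescence shift, positive overall ratio signal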
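Assay system – HEK293 line stably carrying TRPC4beta and mu-opioid receptor · Doses – single dose · Detection – Fluo4 calcium-dye fluorescence, kinetic read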
TRPC4 act = activators of mouse TRPC4 channel, primary screen, Fluo4 calcium, HEK293 TRPC4beta/mu-opioid cells; Short transient receptor potential channel 4 (Mus musculus), Q9QUQ5; Fluo4 calcium fluorescence; hits give high values; B-score at 10 µM; hit rate 0.49% among 310,000; AID 2237, 2010;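 active = B-score above 5 SD of library B-scores, and initial fluorescence ratio not above library mean plus 5 SD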;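 note: positive B-score marks a calcium rise read as TRPC4 activation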
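Material: HEK293 stable line with TRPC4beta plus mu-opioid receptor; technique: Fluo4 calcium-sensitive dye fluorescence, kinetic, 1 Hz baseline; timing: Fluo4 dye loading 45 min at room temperature, 110 s recording; controls: assay buffer as low control, maximal DAMGO as high control; read-out: integrated baseline-normalised fluorescence ratio, converted to per-well B score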
TRPC4 sel inh 2 = mouse TRPC4 off-target activity of TRPC6 inhibitors, second screen; shares compounds with TRPC6 inhibitor; HEK293 TRPC4/MOR, membrane potential dye fluorescence; channel activated by saturating DAMGO dose; inhibition, % at 10 µM; hit rate 42% among 920;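 active = compounds whose fluorescence signal differed from control wells by over 3 SD, either direction, in both duplicate plates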
TRPC4 spec = mouse TRPC4 modulation by TRPC6 hits, confirmation, selectivity assay for TRPC6 inhibitor project, cell-based, HEK293 TRPC4/mu-opioid, membrane potential dye. shares compounds with TRPC6 inhibitor. membrane potential fluorescence. activity change, negative = inhibition, % at 10 µM. hit rate 61% among 920. AID 2777, 2010;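 active = rise or fall in signal beyond 3 SD of buffer-only wells in both replicate plates, either sign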;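 note: integrated kinetic ratio of fluorescence range over baseline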
HEK293 MPD ctr 2-1 = nonspecific membrane potential effects, parental HEK293, confirmation, counter-screen for TRPC6 inhibitor project, cell-based, second counter screen; shares compounds with TRPC6 inhibitor; parental HEK293 membrane potential dye fluorescence; maximal acetylcholine challenge after compound addition; signal change vs control, % at 10 µM; hit rate 31% among 920; AID 2779, 2010;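 active = membrane potential signal moving either way by over 3 SD of the maximum-effect control, in both duplicate plates, meaning non-specific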
HEK293 MPD ctr-1 = membrane potential modulation in parental HEK293, confirmation, counter-screen for TRPC6 inhibitor project, cell-based; shares compounds with TRPC6 inhibitor; parental HEK293 membrane potential dye fluorescence; membrane potential signal change, % at 10 µM; hit rate 60% among 920; AID 2780, 2010;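 active = membrane potential signal shifting up or down by more than 3 SD of buffer-only wells, on both duplicate plates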
HEK293 MPD ctr-2 = parental HEK293 membrane potential modulation, confirmation, counter-screen for TRPC6 modulator project, cell-based | AID 488924, 2010 | shares compounds with TRPC6 inhibitor | membrane potential dye fluorescence | hit rate 51% among 2,400 | membrane potential signal change, % at 10 µM;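 active = membrane potential signal moves up or down beyond 5 SD from buffer-only wells, on both duplicate plates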
HEK293 MPD ctr 2-2 = second counter-screen for TRPC6 modulators: effect in parental HEK293 cells; shares compounds with TRPC6 inhibitor; membrane potential dye fluorescence; after compound, maximal acetylcholine stimulation; inhibition, % at 10 µM; hit rate 14% among 2,400; AID 488926;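 active = membrane potential signal drops by more than 5 SD from the mean control signal, in both duplicate plates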
TRPC4/MOR mod = TRPC4 modulation by TRPC6 hit compounds, confirmation, selectivity assay for TRPC6 modulator project, cell-based, HEK293 TRPC4/mu-opioid, membrane potential dye, mouse; shares compounds with TRPC6 inhibitor; membrane potential fluorescence; percent change from control (negative = decrease, positive = increase), % at 10 µM; hit rate 69% among 2,400; AID 488927, 2010;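 active = membrane potential signal moved up or down beyond 5 SD of buffer control wells, in both duplicate plates, actives on both sides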
TRPC4/MOR inh 2 = second selectivity test of TRPC6 modulators against mouse TRPC4; shares compounds with TRPC6 inhibitor; HEK293 TRPC4/mu-opioid, membrane potential dye fluorescence; stimulated with maximal-effect DAMGO; inhibition, % at 10 µM; hit rate 55% among 2,400;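 active = drop in membrane potential signal beyond 5 SD of the control wells in both duplicate plates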;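 note: TRPC4 counter screen for TRPC6 hits run under conditions tuned for TRPC6 not TRPC4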
TRPC6 block conf = mouse TRPC6 channel inhibitors, confirmation, HEK293 cells, membrane potential dye, duplicate; hit rate 43% among 3,300; shares compounds with TRPC6 inhibitor; inhibition, % at 10 µM; ACh-evoked depolarization; AID 488960, 2010;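 active = fluorescence ratio falls more than 5 SD below the full-stimulation control mean, in both duplicate runs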;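 note: integrated fluorescence ratio of peak minus minimum over baseline after agonist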
TRPC6 act conf = mouse TRPC6 channel activators, confirmation, HEK293 cells, membrane potential dye, duplicate; activation, % at 10 µM; hit rate 11% among 2,800; AID 488961, 2010; HEK293-TRPC6 membrane potential dye fluorescence, FDSS; shares compounds with TRPC6 inhibitor;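 active = ratio signal rise beyond 5 SD above unstimulated control wells' mean, seen in both duplicate runs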
Numbers stand for hits; – = inactive; · = no result given. This is a sample that favours compounds with a hit; in the whole collection about 2.3% have one here.

SMILES	TRPC6 inhibitor	TRPC4 potent	TRPC6 act	TRPC4 block	TRPC4 act	HEK293 MPD ctr-2	HEK293 MPD ctr 2-2	TRPC4/MOR mod	TRPC4/MOR inh 2	TRPC6 block conf	TRPC6 act conf	others
Cc1cc(C)c2cc3c(ccn3C3OC[C@H](O)[C@H](O)[C@H]3O)cc2n1 (stereo partly specified)	-7.1	–	–	–	–	–	–	-68%	34%	–	–
COc1ccc(-c2nc3n(c2C)Cc2ccccc2-3)cc1	-6.17	–	–	–	–	-69.5%	–	-14.5%	52.0%	–	–
Cc1ccc(Nc2c(-c3ccccn3)nc3cc(C)ccn23)cc1	-5.5	–	–	–	–	-134%	–	-27%	72%	–	–
N#CCOC(=O)C1c2ccccc2Oc2ccccc21	–	–	–	–	–	·	·	·	·	·	·
CCOC(=O)/C(=N\Nc1ccc(C(C)=O)cc1)c1csc(Nc2ccccc2)n1	–	–	–	–	–	·	·	·	·	·	·
c1ccc(C2c3[nH]c4ccccc4c3CCN2Cc2cccn2-c2ccccn2)nc1 (stereo unspecified)	–	–	–	–	–	·	·	·	·	·	·
Cc1cc([N+](=O)[O-])c(C)cc1-c1ccc(/C=N/n2cnnc2)o1	-5.8	–	–	–	–	-108%	–	-23%	34%	–	–
Cc1cc(C)n(C(=O)CNC(=O)c2cccc(Cl)c2)n1	–	–	–	–	–	·	·	·	·	·	·
CCN(CC)C(=O)C1CCCN(C(=O)CCn2nnnc2CN2CCOCC2)C1 (stereo unspecified)	–	–	–	–	–	·	·	·	·	·	·
COc1cc(/C=C2/SC(=S)N(CC3CCCO3)C2=O)ccc1O (stereo unspecified)	–	–	16	–	–	212%	–	89%	–	–	40%
COc1ccc(-c2nc3cccc(C)n3c2NCC2CCCO2)cc1O (stereo unspecified)	-6.05	–	–	–	–	-231.5%	–	-41.5%	46.5%	45.0%	–
COc1ccc(COc2cc(-c3cccc(OC)c3)nc3ccc(N)cc23)cc1	-8.3	–	–	–	–	·	·	·	·	–	–	TRPC4 sel inh 2=–;TRPC4 spec=-9.5%;HEK293 MPD ctr 2-1=–;HEK293 MPD ctr-1=–
O=C(CCC1CCCCC1)NCCN1C2=NC[C@@H](Cc3ccccc3)N2C[C@H]1Cc1ccc(O)cc1	-5.5	–	–	–	–	–	–	–	–	–	–
COCCSc1nc(N)c2c3c(sc2n1)CN(C)CC3	-9.4	–	–	–	–	-148%	–	-29%	30%	–	–
Cc1cccc(NS(=O)(=O)c2cccc(C(=O)N3CCN(S(=O)(=O)c4ccccc4)CC3)c2)c1	-13.1	–	12.8	–	–	–	–	–	–	110.5%	132.0%
CC1CN(CCOc2ccccc2C(C)C)CC(C)O1 (stereo unspecified)	–	–	–	–	–	·	·	·	·	·	·
CCCCCCCCCCOC(=O)C[N+](C)(C)C/C=C(/C)Cl	-5.3	–	–	–	–	134%	–	30%	42%	64%	·
CCC(COC(=O)Nc1cccc(C)c1)NC(=O)OCC(C)C (stereo unspecified)	-5.1	–	–	–	–	–	–	–	–	–	–
N=c1c(C(=O)NCC2CCCO2)cc2c(=O)n3ccccc3nc2n1Cc1ccc(F)cc1 (stereo unspecified)	-6	–	–	–	–	–	–	-9.5%	48%	48%	–
CCOC(=O)N1CCN(Cc2nc(-c3ccc(Cl)cc3)no2)CC1	-8.9	–	–	–	–	·	·	·	·	–	·	TRPC4 sel inh 2=–;TRPC4 spec=–;HEK293 MPD ctr 2-1=–;HEK293 MPD ctr-1=–
CC(O)(C#CCN1CCCCCC1)c1ccccc1 (stereo unspecified)	–	–	–	–	–	·	·	·	·	·	·
CCc1nc(SCC(=O)NC2CCCC2)c2oc3ccccc3c2n1	–	–	–	–	–	·	·	·	·	·	·
CCN(CC)CCNc1c2c(c(C#N)c3nc4ccccc4n13)CCCC2	-5.06	–	–	–	–	–	–	-18.0%	36.5%	42.5%	–
C=CCNC(=S)NNC(=O)c1ccncc1	–	–	–	–	–	·	·	·	·	·	·
CCC1CCCCN1C(=S)NC(=O)c1cccc([N+](=O)[O-])c1 (stereo unspecified)	–	–	–	–	–	·	·	·	·	·	·
CCOC(=O)C1(Cc2cccc(F)c2)CCN(CCCn2cccn2)CC1	–	–	–	–	–	·	·	·	·	·	·
CN(C)c1ccc(NC(=O)Cc2ccccc2)c2ccccc12	–	–	–	–	–	·	·	·	·	·	·
O=[N+]([O-])c1cccc(OCCN2CCC(Cc3ccccc3)CC2)c1	-8.45	–	–	–	–	·	·	·	·	61.5%	–	TRPC4 sel inh 2=33.0%;TRPC4 spec=–;HEK293 MPD ctr 2-1=–;HEK293 MPD ctr-1=–

Screening results: PubChem, Johns Hopkins Ion Channel Center
